Test [1] addresses T1, Thioredoxin reductase 1, cytoplasmic (Rattus norvegicus) (UniProt O89049).
T1 sequence (whole entry): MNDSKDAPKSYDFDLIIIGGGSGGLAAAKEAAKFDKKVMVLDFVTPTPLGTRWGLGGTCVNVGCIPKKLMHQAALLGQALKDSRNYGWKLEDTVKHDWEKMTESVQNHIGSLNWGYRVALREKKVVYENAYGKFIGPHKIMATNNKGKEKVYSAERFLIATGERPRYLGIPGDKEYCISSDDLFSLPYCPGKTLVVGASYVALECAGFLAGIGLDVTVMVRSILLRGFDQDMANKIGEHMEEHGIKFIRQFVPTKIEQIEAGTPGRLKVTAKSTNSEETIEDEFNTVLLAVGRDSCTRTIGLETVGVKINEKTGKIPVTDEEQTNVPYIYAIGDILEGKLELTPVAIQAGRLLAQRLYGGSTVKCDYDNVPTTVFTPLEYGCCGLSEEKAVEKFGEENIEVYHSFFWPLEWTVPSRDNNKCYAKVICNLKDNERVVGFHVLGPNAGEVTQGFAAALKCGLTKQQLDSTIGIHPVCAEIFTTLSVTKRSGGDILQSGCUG
Description: (§1) Inhibition of TrxR1 in rat liver homogenate preincubated for 5 mins measured by DNTB assay. The class given is tissue-based. An outline of the steps:
(§2)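 Rat liver TrxR (purified, 10 μg) in 100 mM potassium phosphate, 2 mM EDTA, pH 7.4 with NADPH, pre-incubated 5 min with inhibitor (DMSO control) at room temperature. DTNB was then added and A412 increase followed over the first 120 s. IC50 given as mean ± SD of triplicate experiments.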

Test [2] has as its target T2, Thioredoxin reductase 1, cytoplasmic (Rattus norvegicus, UniProt O89049).
T2 sequence (O89049 whole entry): T1 sequence (whole entry)
The description is as §1. Format: tissue-based. The method in brief: as §2

Another test deals with MIA PaCa-2. Description: Growth inhibition of human MIAPaCa2 cells after 48 hrs by MTT assay. The class given is functional, cell-based. The settings on record: MIA PaCa-2, 48 h. An outline of the steps:
(§3)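 Exponentially growing cells were seeded at 4000–5000 per well. LoVo was grown in RPMI 1640 and MIA PaCa-2 and U87 MG in DMEM, each with 10% FBS and penicillin/streptomycin at 37 °C under 5% CO2. Compounds in DMSO (0–50 μM) were added for 48 h, and growth was read by MTT.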

A short description of test [3]: Growth inhibition of human U87MG cells after 48 hrs by MTT assay. The class given is functional, cell-based, U-87MG ATCC. Conditions: U-87 MG. An outline of the steps: as §3
Background: Formazan colour is commonly taken as a measure of viable cells.

Another test concerns the target Thioredoxin reductase (Homo sapiens, UniProt Q16881+Q9NNW7+Q86VQ6). The experiment in a line: Inhibition of TrxR in human U87MG cells after 12 hrs by insulin-reducing method. The class given is cell-based. Conditions: U-87MG ATCC. An outline of the steps:
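U87 MG cells were treated with graded compound concentrations for 12 h, with 1% DMSO as control. Reactions were quenched with guanidine-HCl/DTNB and read at A412. The Trx-free blank was subtracted.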

The next test has as its system LoVo. Description: Growth inhibition of human LoVo cells after 48 hrs by MTT assay. The class given is functional, cell-based. An outline of the steps: as §3

A value given as a limit tells only on which side of the number the result lay.

What is called IC50 is the concentration that inhibits the measured activity by half. A lower IC50 goes with inhibition by little substance. On to `O=c1c2cc(Br)ccc2[se]n1CCn1[se]c2ccc(Br)cc2c1=O`, for which the inhibition result (in test [1]; on Thioredoxin reductase) was “Dose-dependent effect” each time. Moreover, the IC50 is 1.58 µM in test [2], over 50 µM in the test with MIA PaCa-2 and over 50 µM in test [3].

With `O=c1c2ccccc2[se]n1CCCn1[se]c2ccccc2c1=O`, the inhibition entry in test [1] was “Dose-dependent effect”. The molecule further came in with an IC50 in test [2] of 0.78 µM.

Consider `O=c1c2ccccc2[se]n1CCCCCCn1[se]c2ccccc2c1=O`, for which, in test [1], the inhibition entry is “Dose-dependent effect”. Further, the IC50 in test [2] is 1.66 µM.

Regarding `O=c1c2cc([N+](=O)[O-])ccc2[se]n1CCn1[se]c2ccc([N+](=O)[O-])cc2c1=O`, the inhibition result (in test [1]; at Thioredoxin reductase) was “Dose-dependent effect” in each case. Also, the results for the 50% inhibitory concentration (IC50) (in test [2]; in the test on MIA PaCa-2; in test [3]) were 0.57 µM, over 50 µM and over 50 µM, respectively.

Turning to `O=c1c2cc(F)ccc2[se]n1CCCn1[se]c2ccc(F)cc2c1=O`, the inhibition entry in test [1] is “Dose-dependent effect”. Moreover, the IC50 in test [2] is 0.86 µM.

As for `O=c1c2cc(F)ccc2[se]n1CCCCn1[se]c2ccc(F)cc2c1=O`, the inhibition result in test [1] was “Dose-dependent effect”. For the same molecule, inhibition in test [2] was half-maximal at 1.64 µM (IC50).

`O=c1c2ccc(F)cc2[se]n1CCn1[se]c2cc(F)ccc2c1=O`: in test [1], the inhibition result was “Dose-dependent effect”. Also, the IC50 is 0.82 µM in test [2], 8.47 µM in the test with MIA PaCa-2 and 12.6 µM in test [3].

`O=c1c2ccccc2[se]n1CCCCCCCCn1[se]c2ccccc2c1=O`: in test [1], the inhibition result is “Dose-dependent effect”. Besides, the IC50 in test [2] was 4.49 µM.

For `O=c1c2cc(F)ccc2[se]n1CCCCCn1[se]c2ccc(F)cc2c1=O`, the inhibition entry in test [1] is “Dose-dependent effect”. Inhibition in test [2] was half-maximal at 3.87 µM (IC50).

Regarding `Cc1ccc2[se]n(CCCCn3[se]c4ccc(C)cc4c3=O)c(=O)c2c1`, in test [1], the inhibition entry is “Dose-dependent effect”. In test [2], this molecule returned a 50% inhibitory concentration (IC50) of 2.38 µM.

`O=c1c2cc(Br)ccc2[se]n1CCCCCn1[se]c2ccc(Br)cc2c1=O`: the inhibition entry in test [1] is “Dose-dependent effect”. The same molecule displayed an IC50 in test [2] of 1.59 µM.

In the case of `Cc1ccc2[se]n(CCCCCn3[se]c4ccc(C)cc4c3=O)c(=O)c2c1`, the inhibition result in test [1] is “Dose-dependent effect”. Besides, the IC50 was determined as 3.16 µM in test [2], 6.71 µM in the test with MIA PaCa-2, 12.2 µM in test [3] and 16.6 µM in the test with LoVo.

Take `Cc1ccc2[se]n(CCCCCCn3[se]c4ccc(C)cc4c3=O)c(=O)c2c1`: the inhibition result in test [1] was “Dose-dependent effect”. Further, in test [2], the midpoint of inhibition, the IC50, lay at 4.91 µM.

Take `O=c1c2ccccc2[se]n1CCCCCCCn1[se]c2ccccc2c1=O`: the inhibition entry in test [1] was “Dose-dependent effect”. The IC50 in test [2] was 5.85 µM.

As for `O=c1c2ccccc2[se]n1-c1ccc(-n2[se]c3ccccc3c2=O)cc1`, in test [1], the inhibition result is “Dose-dependent effect”. For the same molecule, the IC50 was 34.3 µM in test [2], over 50 µM in the test with MIA PaCa-2 and over 50 µM in test [3].

As for `O=c1c2ccccc2on1CCn1oc2ccccc2c1=O`, the inhibition result in test [1] is “Dose-dependent effect”. In test [2], this molecule came in with an IC50 of over 100 µM.

For the molecule `O=c1c2cc(Cl)ccc2[se]n1CCCCCn1[se]c2ccc(Cl)cc2c1=O`, in test [1], the inhibition entry is “Dose-dependent effect”. In test [2], half-maximal inhibition (IC50) was put at 1.8 µM.

Turning to `O=c1c2ccc(F)cc2[se]n1CCCCCn1[se]c2cc(F)ccc2c1=O`, the inhibition entry in test [1] was “Dose-dependent effect”. The IC50 in test [2] was 2.91 µM.

In the case of `O=c1c2cc(F)ccc2[se]n1CCn1[se]c2ccc(F)cc2c1=O`, the inhibition result in test [1] was “Dose-dependent effect”. Also, the IC50 worked out at 0.28 µM in test [2], 3.07 µM in the test on MIA PaCa-2, 6.95 µM in test [3] and 4.55 µM with LoVo.

On to `O=c1c2ccc(Cl)cc2[se]n1CCn1[se]c2cc(Cl)ccc2c1=O`, for which the inhibition entry in test [1] is “Dose-dependent effect”. The half-maximal inhibitory concentration (IC50) in test [2] is 2.87 µM; in the test on MIA PaCa-2, over 50 µM; in test [3] it was over 50 µM.

In the case of `O=c1c2cc(Cl)ccc2[se]n1CCn1[se]c2ccc(Cl)cc2c1=O`, the inhibition result in test [1] was “Dose-dependent effect”. Moreover, the IC50 in test [2] was 1.31 µM; with MIA PaCa-2, over 50 µM; in test [3], over 50 µM.

Regarding `O=c1c2ccccc2sn1CCn1sc2ccccc2c1=O`, the inhibition result in test [1] was “Dose-dependent effect”. Moreover, 48.1 µM corresponded to half-maximal inhibition in test [2] (IC50).

Consider `Cc1ccc2[se]n(C3CCC(n4[se]c5ccc(C)cc5c4=O)CC3)c(=O)c2c1` (stereo unspecified), for which the inhibition entry in test [1] was “Dose-dependent effect”. Moreover, the IC50 in test [2] is over 50 µM.

Regarding `Cc1ccc2[se]n(CCCn3[se]c4ccc(C)cc4c3=O)c(=O)c2c1`, in test [1], the inhibition entry is “Dose-dependent effect”. This molecule also gave an IC50 in test [2] of 1.16 µM.

Take `O=c1c2ccccc2[se]n1CCCCCn1[se]c2ccccc2c1=O`: the inhibition result in test [1] is “Dose-dependent effect”. The IC50 was 1.95 µM in test [2], 3.27 µM in the test on MIA PaCa-2, 6.05 µM in test [3] and 5.5 µM in the test on LoVo.

As to `O=c1c2cc(O)ccc2[se]n1CCn1[se]c2ccc(O)cc2c1=O`, the inhibition entry in test [1] is “Dose-dependent effect”. The IC50 in test [2] is 0.32 µM; in the test with MIA PaCa-2, 5.3 µM; in test [3], 6.6 µM; with LoVo, 6.53 µM.

As to `O=c1c2ccccc2[se]n1Cc1ccc(-n2[se]c3ccccc3c2=O)cc1`, the inhibition result in test [1] is “Dose-dependent effect”. The IC50 was 47.7 µM in test [2], over 50 µM in the test with MIA PaCa-2 and over 50 µM in the test with LoVo.

For the molecule `O=c1c2ccccc2[se]n1CCCCn1[se]c2ccccc2c1=O`, the inhibition entry in test [1] is “Dose-dependent effect”. Moreover, the IC50 in test [2] is 1.03 µM.

`O=c1c2ccccc2[se]n1C1CCCCC1n1[se]c2ccccc2c1=O` (stereo unspecified): the inhibition entry in test [1] was “Dose-dependent effect”. In addition, the IC50 in test [2] was 12.8 µM; with MIA PaCa-2 it was 11.5 µM; in test [3] it was over 50 µM; in the test with LoVo, 17.2 µM.

Turning to `Cc1ccc2[se]n(CCn3[se]c4ccc(C)cc4c3=O)c(=O)c2c1`, the inhibition result (in test [1]; at Thioredoxin reductase) was “Dose-dependent effect” in each case. The half-inhibitory concentration (IC50) was found to be 1.26 µM in test [2], 5.94 µM with MIA PaCa-2, 17.8 µM in test [3] and 6.12 µM with LoVo.

On to `O=c1c2ccc(Cl)cc2[se]n1CCCCCn1[se]c2cc(Cl)ccc2c1=O`, for which, in test [1], the inhibition entry was “Dose-dependent effect”. The IC50 in test [2] is 4.54 µM.

With `CC(=O)Oc1ccc2[se]n(CCn3[se]c4ccc(OC(C)=O)cc4c3=O)c(=O)c2c1`, the inhibition result in test [1] is “Dose-dependent effect”. Further, the IC50 turned out to be 22.6 µM in test [2], 10.2 µM with MIA PaCa-2 and 20.8 µM in test [3].
